Test results taken from ChEMBL document CHEMBL1126753, “1-Carboranyl-3-(2-methylaziridino)-2-propanol. Synthesis, selective uptake by B-16 melanoma, and selective cytotoxicity toward cancer cells” (J Med Chem, 1993).

How the values were obtained:
IMR-32 = assay: (§1) Inhibition of growth of IMR 32 human tumor cell line; assay type: functional, cell-based
Method in brief: (§2)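 1 × 10⁶ cells per 60-mm dish in Eagle-MEM plus 10% FCS, treated with 1, 2.5, 5, 10, 25, 50 or 100 ppm compound (DMSO vehicle) for 3 days at 37 °C in CO₂. Cells were washed with PBS, trypsinized and counted; the count is a percentage of untreated control, and IC50 is the concentration giving 50% of control cell number.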

Tumor cell line = assay: as §1; assay type: functional, cell-based; method in brief: as §2
B16 [1] = assay: Boron incorporation into B-16 […] tumor cell after 2 hours; assay type: functional
Method in brief: (§3)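 Cells grown to confluence in 150-mm dishes (about 5.0 × 10⁶ cells/dish), then exposed to carrier (1.5 ppm carborane or 200 ppm BPA-HCl) in Eagle-MEM with 10% FCS at 37 °C. Cells were washed thrice in Ca-Mg-free PBS, scraped, digested in HClO₄–H₂O₂ for 1 h at 75 °C, and filtered. Boron was measured by ICP-AES, untreated-dish boron subtracted, and reported as μg/10⁶ cells; two replicates, SD.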

TIG-1-20 [2] = assay: Boron incorporation into TIG-1-20 human fetal lung normal cell line after 2 hours; assay type: functional; method in brief: as §3
B16 [3] = assay: Boron incorporation into B-16 […] tumor cell after 24 hours; assay type: functional; method in brief: as §3
TIG-1-20 [4] = assay: Boron incorporation into TIG-1-20 human fetal lung normal cell line after 24 hours; assay type: functional; method in brief: as §3

SMILES | IC50 (IMR-32) | IC50 (Tumor cell line) | Boron incorporation (B16 [1]) | Boron incorporation (TIG-1-20 [2]) | Boron incorporation (B16 [3]) | Boron incorporation (TIG-1-20 [4])
CC1CN1CC(O)CC1CC1 (stereo not given) | 8.2e-6 ppm g dm**-3 | 0.0000319 M mol/dm 3 | 0.25 µg | 0.14 ug/10e6 | 0.26 ug/10e6 | 0.11 ug/10e6
NC(Cc1ccc(B(O)O)cc1)C(=O)O (stereo not given) |  |  | 0.22 ug/10e6 | 0.17 ug/10e6 | 0.28 ug/10e6 | 0.26 ug/10e6
